Results published in ChEMBL document CHEMBL2203201, “Synthesis and antimalarial evaluation of a screening library based on a tetrahydroanthraquinone natural product scaffold” (Bioorg Med Chem, 2012).
Converted amounts (≈) assume the structure as drawn.

Experiments:
Plasmodium falciparum [1] = experiment: Antimalarial activity against chloroquine-sensitive ring stage plasmodium falciparum 3D7 infected in erythrocytes assessed as [3H]hypoxanthine incorporation after 48 hrs by liquid scintillation counting; assay type: functional, organism-based
Procedure, shortened: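 P. falciparum 3D7-infected type O+ erythrocytes (0.5% parasitemia, 2.5% hematocrit) incubated with serial dilutions for 48 h under standard culture conditions. 0.5 μCi 3H-hypoxanthine then added and culture continued a further 24 h. Incorporation counted by liquid scintillation against 0.5% DMSO controls. IC50 by linear interpolation of inhibition curves. Mean of three independent experiments, each in triplicate, ±SD.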

[2] = Selectivity index, ratio of IC50 for human NFF cells to IC50 for chloroquine-sensitive ring stage plasmodium falciparum 3D7
NFF = experiment: Cytotoxicity against human NFF cells after 3 days by sulforhodamine B assay; assay type: cell-based; conditions: 72 h
Procedure, shortened: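 Neonatal foreskin fibroblasts grown in RPMI 1640 with 10% FCS and 1% streptomycin at 37 °C, 5% CO2, kept in log phase. Seeded at 3000/well and grown 24 h before treatment. Compounds diluted from DMSO into medium (≤1% DMSO); controls got matching DMSO. After 3 days, PBS wash, fixation in methylated spirits, total protein by sulforhodamine B. Triplicate, three independent experiments.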

Plasmodium falciparum [3] = experiment: Antimalarial activity against chloroquine-resistant ring stage plasmodium falciparum Dd2 infected in erythrocytes assessed as [3H]hypoxanthine incorporation after 48 hrs by liquid scintillation counting; assay type: functional, organism-based
Procedure, shortened: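 Infected erythrocytes at 0.5% parasitemia and 2.5% hematocrit were plated into serial dilutions of test compound or chloroquine control. After 48 h under standard culture conditions, 0.5 μCi 3H-hypoxanthine was added per well and incubation continued 24 h. Cells were harvested onto filter mats and counted by scintillation. Inhibition was set against 0.5% DMSO controls, and IC50 was obtained by linear interpolation. Mean ± SD of three independent triplicate experiments.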

Staphylococcus aureus = experiment: Antibacterial activity against Staphylococcus aureus; assay type: functional, organism-based
Pseudomonas aeruginosa = experiment: Antibacterial activity against Pseudomonas aeruginosa; assay type: functional, organism-based

Compound | IC50 (Plasmodium falciparum [1]) [µM] | Ratio IC50 [2] | IC50 (NFF) [µM] | IC50 (Plasmodium falciparum [3]) [µM] | IC50 (Staphylococcus aureus) [µg/mL] | IC50 (Pseudomonas aeruginosa) [µg/mL]
C[C@]1(O)Cc2c(O)c3c(c(O)c2[C@@H](O)C1)C(=O)C=C(NCCN1CCOCC1)C3=O | 15.8 | 3.9 | 62 | – | – | –
CNC1=CC(=O)c2c(O)c3c(c(O)c2C1=O)C[C@](C)(O)C[C@@H]3O | 6.9 | 8.6 | 59.1 | – | – | –
COC1=CC(=O)c2c(O)c3c(c(O)c2C1=O)C[C@@](C)(O)C[C@@H]3O | 4.7 | 9.3 | 43.7 | 11.1 | – | –
CCCNC1=CC(=O)c2c(O)c3c(c(O)c2C1=O)C[C@](C)(O)C[C@@H]3O | 4.3 | 18.3 | 78.8 | – | – | –
CCN(CC)CCCC(C)Nc1ccnc2cc(Cl)ccc12 (stereo unspecified) [CHLOROQUINE] | – | – | 37.3 | – | – | –
COc1cc(O)c2c(c1O)C(=O)c1cc(C)ccc1C2=O [AUSTROCORTIRUBIN] | > 50 | – | 76 | > 50 | – | –
C[C@]1(O)Cc2c(O)c3c(c(O)c2[C@@H](O)C1)C(=O)C=C(NCc1ccccc1)C3=O | 7.4 | 1.4 | 10.7 | – | – | –
C[C@]1(O)Cc2c(O)c3c(c(O)c2[C@@H](O)C1)C(=O)C=C(NCCc1ccc(O)cc1)C3=O | 2.4 | 9.7 | 23.3 | – | – | –
COCCNC1=CC(=O)c2c(O)c3c(c(O)c2C1=O)C[C@](C)(O)C[C@@H]3O | 10.3 | 8.2 | 84.3 | – | – | –
CC(C)(C)OC(=O)NCCCNC1=CC(=O)c2c(O)c3c(c(O)c2C1=O)C[C@](C)(O)C[C@@H]3O | 6.7 | 5.4 | 36.5 | – | – | –
C[C@]1(O)Cc2c(O)c3c(c(O)c2[C@@H](O)C1)C(=O)C=C(NCCc1ccccc1)C3=O | 3.8 | 0.9 | 3.5 | – | – | –
COC1=CC(=O)c2c(O)c3c(c(O)c2C1=O)C[C@](C)(O)CC3 | 4.5 | 12.1 | 54.6 | 5.2 | – | –
C[C@]1(O)Cc2c(O)c3c(c(O)c2[C@@H](O)C1)C(=O)C=C(NCCCN)C3=O | 16.5 | 5.4 | 89.8 | – | – | –
C[C@]1(O)Cc2c(O)c3c(c(O)c2[C@@H](O)C1)C(=O)C=C(NCCN1CCCC1)C3=O | 6.3 | 2.5 | 15.9 | – | – | –
C[C@]1(O)Cc2c(O)c3c(c(O)c2[C@@H](O)C1)C(=O)C=C(NCCc1ccc(Cl)cc1)C3=O | 4.2 | 15.7 | 66 | – | – | –
COC1=CC(=O)c2c(O)c3c(c(O)c2C1=O)C[C@](C)(O)C[C@@H]3O | 1.9 | 8.2 | 15.6 | 2.2 | 3 (≈ 9.37 µM) | > 50
